The source of these data is PMC8463264 (Acta Pharmaceutica Sinica. B, 2020).

Where no end group is shown, it is not given here.

For orientation: IC50 means the concentration that gives 50% inhibition.

The subject of one data set is CXCR4-tropic HIV-1. As to the kind of experiment: X4-HIV-1 inhibition assay in TZM-bl reporter cells. Type of data set: cell-based. Particulars: for fold increase of antiviral (anti-HIV-1) activity over WSC02: ratio of IC50 values vs WSC02.
The subject of the next data set is mice. As to the kind of experiment: Observation of visible or behavioral adverse effects in mice. Type of data set: in vivo, mouse. Particulars: administered topically onto the ears or intranasally into lungs of mice.
In another data set the target is CXCR4 (Homo sapiens, UniProt P61073). In words: CXCR4 12G5 antibody competition assay on SupT1 cells. Type of data set: binding.
Sequence of CXCR4 (P61073 whole entry): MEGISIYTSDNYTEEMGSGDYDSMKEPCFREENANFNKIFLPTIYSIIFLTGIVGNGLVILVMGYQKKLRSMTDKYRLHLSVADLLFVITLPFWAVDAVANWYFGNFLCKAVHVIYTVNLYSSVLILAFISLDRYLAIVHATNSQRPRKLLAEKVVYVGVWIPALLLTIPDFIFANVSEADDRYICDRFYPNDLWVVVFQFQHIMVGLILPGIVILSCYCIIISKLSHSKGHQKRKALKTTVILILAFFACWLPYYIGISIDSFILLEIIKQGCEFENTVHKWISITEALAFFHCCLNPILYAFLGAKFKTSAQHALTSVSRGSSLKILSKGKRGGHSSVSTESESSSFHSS
In data set [1] the test system is CXCL12-induced intracellular Ca^2+ mobilization in BCR-ABL expressing murine pro/pre B cells. As to the kind of experiment: CXCL12-induced Ca2+ mobilization assay. Type of data set: cell-based, mouse. A general note: A change in cytosolic calcium serves as a functional read-out for many receptors and channels.
For data set [2], the system named is immune cell infiltration into BAL of BALB/c mice. As to the kind of experiment: Mouse model of allergic airway hypereosinophilia. Particulars: for effect on influx of macrophages into BAL: OVA-challenged mice. Type of data set: in vivo.
In data set [3] the test system is MC903-induced skin inflammation of ears of BALB/c mice. As to the kind of experiment: Mouse model of atopic dermatitis. Type of data set: in vivo.
Data set [4] relates to SupT1 migration towards a CXCL12 gradient. In words: Transwell cell migration assay. Type of data set: cell-based. In outline: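 SupT1 cells (0.75 × 10^5) in RPMI with 0.1% BSA go into the upper chamber of a 5 μm polycarbonate transwell, with or without compound, and settle ~15 min. The lower chamber holds buffer with or without 100 ng/mL CXCL12 plus compound. After 4 h of migration at 37 °C (5% CO2), lower-chamber cells are counted by CellTiter-Glo and normalized to CXCL12-only. Mean ± SEM, n = 3; fold values compare IC50s.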

The next data set relates to zebrafish embryos. In words: Toxicity in zebrafish embryos. Type of data set: in vivo. In outline:
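Wild-type embryos dechorionated at 24 hpf with 1 mg/mL pronase in E3, then exposed 24 h in E3 containing peptide. Two independent assays per concentration, each on 10 × 3 embryos. Controls: PBS solvent diluted in E3 matching the highest-dose amount, and pleurocidin peptide NRC-03. Scored at 48 hpf by stereomicroscope: lysis/necrosis, delay/malformations, heart edema/reduced or absent circulation.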

The conditions of data set [5]: cited from earlier work.
Where [6] appears, read: 16 μmol/kg intranasal, 2 h before each OVA challenge, BAL on day 8, mean ± SEM.
Setting [7] is: 315 nmol/ear topically daily, day 11, mean ± SEM.
The mark [8] stands for this setting: 12.6 μmol/kg intranasal, 2 h before each OVA challenge, BAL on day 8, mean ± SEM.
[9] abbreviates: 20 nmol/ear topically daily, day 11, mean ± SEM.
The mark [10] stands for this setting: 2.5 nmol/ear every two days, day 11 (disease inducer).

With H-ILRWSKKVPCVS [JM#1], the “fold increase of antiviral (anti-HIV-1) activity over WSC02” value in the data set with CXCR4-tropic HIV-1 amounted to 9 fold.
In the case of H-IVRWSKKVPCVS [WSC02], the “visible or behavioral adverse effects” value with mice is “did not observe visible or behavioral adverse effects”.
With H-LVRYTKKVPQVSTPTL [EPI-X4], the IC50 on CXCR4 stood at 3240 ± 620 nM. For the same molecule, in the data set with mice, the “visible or behavioral adverse effects” value was “did not observe visible or behavioral adverse effects”. Also, the “effect on CXCL12-induced Ca2+ mobilization” value in [1] (at the tested concentrations) was “almost inactive”. Moreover, in data set [2] (setting [6]), the “inhibition of recruitment of B cells into BAL” value was determined as 54 ± 9%, the “inhibition of recruitment of T cells into BAL” value came out at 61 ± 8%, the “inhibition of recruitment of eosinophils into BAL” value turned out to be 76 ± 7% and the “inhibition of recruitment of neutrophils into BAL” value worked out at 63 ± 7%. For the same molecule, in data set [2] (16 μmol/kg intranasal), the “effect on influx of macrophages into BAL” value is recorded as “not macrophages”.
As for H-IVRWSKKFPCVS [JM#7], in the data set with CXCR4-tropic HIV-1, the “fold increase of antiviral (anti-HIV-1) activity over WSC02” value is “about 2 fold”.
As to `CC[C@H](C)[C@H](N)C(=O)N[C@@H](CC(C)C)C(=O)N[C@@H](CCCNC(=N)N)C(=O)N[C@@H](Cc1c[nH]c2ccccc12)C(=O)N[C@@H](CO)C(=O)N[C@@H](CCCNC(=N)N)C(=O)N[C@@H](CCCCN)C(=O)N[C@@H](CC(C)C)C(=O)N1CCC[C@H]1C(=O)N[C@@H](CS)C(=O)N[C@H](C(=O)N[C@@H](CO)C(=O)O)C(C)C` [JM#21], the “inhibition of MC903-induced ear thickening” value in data set [3] (400 nmol/ear topically daily, day 11, mean ± SEM) was 88 ± 4%. In data set [4] (vs WSC02), the “fold more efficient than WSC02 in blocking migration” value was 33 fold. Moreover, the “fold more efficient than EPI-X4 in blocking migration” value in data set [4] (vs wild type peptide EPI-X4) was “more than 1400 fold”. Moreover, the IC50 on CXCR4 amounted to 220 ± 20 nM. Moreover, on CXCR4 (vs AMD3100), the “fold more active than AMD3100 in 12G5 competition” value was “about 3 fold”. For the same molecule, the “fold more active than WSC02 in 12G5 competition” value on CXCR4 (vs WSC02) is ~2 fold. For the same molecule, in the data set on zebrafish embryos (exposure 24 h from 24 hpf, 3, 30 and 300 μmol/L, 60 embryos per group), the “toxicity in zebrafish embryos (acute, developmental, cardiotoxicity)” value is given as “not toxic”. Moreover, the “visible or behavioral adverse effects” value in the data set with mice is “did not observe visible or behavioral adverse effects”. In [2] (setting [6]), the “inhibition of recruitment of B cells into BAL” value is 71 ± 5%, the “inhibition of recruitment of T cells into BAL” value was found to be 73 ± 13%, the “inhibition of recruitment of eosinophils into BAL” value stood at 80 ± 1% and the “inhibition of recruitment of neutrophils into BAL” value is recorded as 42 ± 15%. Further, the “effect on influx of macrophages into BAL” value in [2] (16 μmol/kg intranasal) was “not macrophages”.
On to `c1cc(CN2CCCNCCNCCCNCC2)ccc1CN1CCCNCCNCCCNCC1` [AMD3100, Plerixafor], for which, in [3] (setting [7]), the “inhibition of MC903 induced ear thickness” value was 25 ± 7% and the “inhibition of disease score” value turned out to be 18 ± 6%. The “effect on CXCL12-induced Ca2+ mobilization” value in data set [1] (1 μmol/L compound) is given as “reduced Ca^2+ mobilization”. In addition, in data set [1] (10 μmol/L compound), the “effect on CXCL12-induced Ca2+ mobilization” value is listed as “completely abrogated”. In [5], the “stability towards plasma proteases” value is “resistant to plasma proteases”. Also, the IC50 in the data set with CXCR4-tropic HIV-1 (Human immunodeficiency virus 1, TZM-bl, read-out: IC50±SEM X4-HIV-1) was 12 ± 2 nM. Further, in data set [2] (setting [8]), the “inhibition of recruitment of B cells into BAL” value is given as 47 ± 17%, the “inhibition of recruitment of T cells into BAL” value stood at 47 ± 15%, the “inhibition of recruitment of eosinophils into BAL” value is 56 ± 13% and the “inhibition of recruitment of neutrophils into BAL” value is given as 57 ± 14%. For the same molecule, in data set [2] (setting [8]), the “inhibition of recruitment of total cells into BAL” value is 41 ± 13%.
Turning to `C[C@@H]1C[C@H]2[C@@H]3CCC4=CC(=O)C=C[C@]4(C)[C@@]3(F)[C@@H](O)C[C@]2(C)[C@@]1(O)C(=O)CO` [dexamethasone], in data set [3] (setting [9]), the “inhibition of MC903-induced ear thickening” value came to 96 ± 2% and the “inhibition of disease score” value was found to be 97 ± 2%.
As to GRRKRKWLRRIGKGVKIIGGAALDHL-NH2 [NRC-03], the “toxicity in zebrafish embryos (positive control)” value in the data set with zebrafish embryos (6 μmol/L, exposure 24 h) is reported as “acutely toxic”.
For `C=C1/C(=C\C=C2/CCC[C@]3(C)[C@@H]([C@H](C)/C=C/[C@@H](O)C4CC4)CC[C@@H]23)C[C@@H](O)C[C@@H]1O` [MC903, calcipotriol hydrate], in data set [3] (setting [10]), the “disease score (0-12, Table 3)” value amounted to 9.4 ± 0.1 and the “increase of the ear thickness as compared to control” value was 3.1 ± 0.1 fold.
